ChEMBL document CHEMBL4368933, “Structure-activity relationship of leucyladenylate sulfamate analogues as leucyl-tRNA synthetase (LRS)-targeting inhibitors of Mammalian target of rapamycin complex 1 (mTORC1)” (Bioorg Med Chem, 2019)
The source made the active and inactive calls. The calls are words filed in the database; no cut-off is given here.

Assays:
[1] = molecular target: Leucine--tRNA ligase, cytoplasmic (Homo sapiens) (UniProt Q9P2J5); assay: Inhibition of Leucyl-tRNA synthetase-mediated mTORC1 signaling activation in human HEK293 cells assessed as reduction in leucine-induced S6K phosphorylation at 200 uM preincubated for 50 mins followed by leucine-stimulation and measured after 10 mins by Western blot analysis; type: cell-based
Sequence of Leucine--tRNA ligase, cytoplasmic (Homo sapiens) (Q9P2J5 whole entry, looked up): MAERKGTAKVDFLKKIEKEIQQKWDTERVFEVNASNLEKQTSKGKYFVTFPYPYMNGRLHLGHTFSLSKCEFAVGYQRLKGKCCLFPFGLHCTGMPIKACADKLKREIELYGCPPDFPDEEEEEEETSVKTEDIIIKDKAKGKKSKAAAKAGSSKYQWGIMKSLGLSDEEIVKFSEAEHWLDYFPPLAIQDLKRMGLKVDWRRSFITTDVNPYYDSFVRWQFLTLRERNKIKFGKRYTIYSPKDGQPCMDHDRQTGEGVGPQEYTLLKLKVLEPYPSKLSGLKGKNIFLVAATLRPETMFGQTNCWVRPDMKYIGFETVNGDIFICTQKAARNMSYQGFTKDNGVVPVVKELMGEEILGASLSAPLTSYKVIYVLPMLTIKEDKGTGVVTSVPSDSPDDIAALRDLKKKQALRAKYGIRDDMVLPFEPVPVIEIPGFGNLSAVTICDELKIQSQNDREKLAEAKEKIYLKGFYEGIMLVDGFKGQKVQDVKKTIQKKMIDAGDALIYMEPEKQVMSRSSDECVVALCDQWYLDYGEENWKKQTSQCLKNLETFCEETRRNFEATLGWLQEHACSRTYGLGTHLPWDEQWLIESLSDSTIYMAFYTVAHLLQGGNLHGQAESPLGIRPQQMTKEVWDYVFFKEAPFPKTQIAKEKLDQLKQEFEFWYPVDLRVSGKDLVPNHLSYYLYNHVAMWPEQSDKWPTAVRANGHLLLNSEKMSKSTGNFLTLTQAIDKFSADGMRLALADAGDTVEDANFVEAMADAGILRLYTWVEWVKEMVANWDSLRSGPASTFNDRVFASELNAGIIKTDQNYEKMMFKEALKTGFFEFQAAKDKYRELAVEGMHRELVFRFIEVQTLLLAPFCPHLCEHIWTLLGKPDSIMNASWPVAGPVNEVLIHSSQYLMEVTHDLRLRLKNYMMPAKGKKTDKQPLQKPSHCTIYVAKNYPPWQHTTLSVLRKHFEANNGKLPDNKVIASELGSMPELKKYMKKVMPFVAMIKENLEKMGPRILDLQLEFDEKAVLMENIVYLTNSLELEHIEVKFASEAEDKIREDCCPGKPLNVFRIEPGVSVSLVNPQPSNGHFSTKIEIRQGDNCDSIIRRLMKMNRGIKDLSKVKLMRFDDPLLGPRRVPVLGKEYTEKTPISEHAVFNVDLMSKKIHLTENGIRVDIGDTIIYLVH
Method in brief: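 HEK293 cells pretreated with test agent at a fixed 200 µM, alongside rapamycin (100 nM) and leucinol (800 µM) as references. mTORC1 then activated by adding leucine for 10 min. S6K phosphorylation read by Western blot.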

HCT-116 = assay: Antiproliferative activity against human HCT116 cells after 72 hrs by SRB assay; type: functional, cell-based; details: HCT-116, 72 h
Method in brief: (§1)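 Colorimetric growth assay with IC50 values derived; etoposide as positive control. Cell lines: A549 (lung cancer), HCT116 (colon cancer), MDA-MB-231 (breast cancer), SK-Hep-1 (liver cancer), SNU638 (stomach cancer), MRC5 (normal lung […]).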

MDA-MB-231 = assay: Antiproliferative activity against human MDA-MB-231 cells after 72 hrs by SRB assay; type: functional, cell-based; details: MDA-MB-231, 72 h; method in brief: as §1
mTORC2 (Homo sapiens) = mTORC2 (Homo sapiens) (UniProt P42345+Q6R327+Q9BVC4+Q9BPZ7); assay: Inhibition of mTORC2 signaling in human HEK293 cells assessed as reduction in leucine-induced AKT phosphorylation at 200 uM preincubated for 50 mins followed by leucine-stimulation and measured after 10 mins by Western blot analysis; type: cell-based
SK-HEP1 = assay: Antiproliferative activity against human SKHEP1 cells after 72 hrs by SRB assay; type: functional, cell-based; details: SK-HEP1, 72 h; method in brief: as §1
MRC5 = assay: Antiproliferative activity against human MRC5 cells after 72 hrs by SRB assay; type: cell-based; details: MRC5, 72 h; method in brief: as §1
SNU-638 = assay: Antiproliferative activity against human SNU638 cells after 72 hrs by SRB assay; type: functional, cell-based; details: SNU-638, 72 h; method in brief: as §1
[2] = molecular target: Leucine--tRNA ligase, cytoplasmic (Homo sapiens) (UniProt Q9P2J5); assay: Inhibition of Leucyl-tRNA synthetase-mediated mTORC1 signaling activation in human HEK293 cells assessed as reduction in leucine-induced S6K phosphorylation preincubated for 50 mins followed by leucine-stimulation and measured after 10 mins by Western blot analysis; type: cell-based
Method in brief: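 HEK293 cells pretreated at 20, 50, 100 and 200 µM. Leucine then added for 10 min to activate mTORC1. Dose dependence of leucine-induced S6K phosphorylation assessed by Western blot.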

A549 = assay: Antiproliferative activity against human A549 cells after 72 hrs by SRB assay; type: functional, cell-based; details: A549, 72 h; method in brief: as §1
HEK293 = assay: Effect on leucine-induced AKT levels in human HEK293 cells at 200 uM preincubated for 50 mins followed by leucine-stimulation and measured after 10 mins by Western blot analysis; type: functional, cell-based

Structure (SMILES): CC(C)C[C@H](O)C(=O)NS(=O)(=O)OC[C@H]1O[C@@H](n2cnc3c(N)ncnc32)[C@H](O)[C@@H]1O
- inhibition [1]: Active
- IC50 (HCT-116): 3.47 µM
- IC50 (MDA-MB-231): 2.61 µM
- inhibition (mTORC2 (Homo sapiens)): inactive
- IC50 (SK-HEP1): 1.76 µM
- IC50 (MRC5): 16.6 µM
- IC50 (SNU-638): 4.5 µM
- inhibition [2]: Dose-dependent effect
- IC50 (A549): 1 µM
- Activity (HEK293): inactive

Structure (SMILES): CC(C)[C@@H](O)[C@H](O)C(=O)NS(=O)(=O)OC[C@H]1O[C@@H](n2cnc3c(N)ncnc32)C[C@@H]1O
- inhibition [1]: Active
- IC50 (HCT-116): 6.52 µM
- IC50 (MDA-MB-231): 6.27 µM
- inhibition (mTORC2 (Homo sapiens)): inactive
- IC50 (SK-HEP1): 5.74 µM
- IC50 (MRC5): > 20 µM
- IC50 (SNU-638): 4.72 µM
- inhibition [2]: Dose-dependent effect
- IC50 (A549): 5.04 µM
- Activity (HEK293): inactive
